The subject of experiment [1] is Saccharomyces cerevisiae. In words: Inhibition of yeast Hsp70 ATPase assessed as ATP hydrolysis relative to control. A digest of the protocol:
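Purified yeast Hsp70 (Ssa1p) was pre-bound to ATP and run as a single-turnover assay, so that only the hydrolysis step is measured. Compound (300 µM) or DMSO was added at 0 s, and that time was set to zero. Results from multiple experiments were averaged, kinetics were fitted, and the value is the fold change in hydrolysis versus DMSO.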

Another experiment deals with SK-BR-3. Nature of the experiment: Antiproliferative activity against human SK-BR3 cells after 96 hrs by MTS assay. The settings on record: SK-BR-3, 96 h. The format is functional. The essentials:
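Cells were kept in exponential growth in DMEM with 10% FBS, 1% penicillin and 1% glutamine, seeded at 4,000 per well and grown 48 h, with a time-zero plate counted. They were then exposed for 72 h to DMSO (1 v/v) or a concentration range in quadruplicate. Cell number was read by MTS/N-methylphenazine methylsulfate absorbance at 490 minus 630 nm. GI50 is relative to DMSO over the 72 h or 96 h period, and values above 50 µM are given as >50.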
A general note: Formazan colour is commonly taken as a measure of viable cells.

Experiment [2] has as its system Saccharomyces cerevisiae. Nature of the experiment: Inhibition of SV40 T antigen-stimulated Hsp70 ATPase in yeast assessed as ATP hydrolysis relative to control. The essentials: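 Yeast Ssa1p was pre-bound to ATP and run as a single-turnover assay with purified SV40 TAg (0.4 µM). Compound (300 µM) or DMSO was added at 60 s, and that time was set to zero. Runs were averaged over multiple experiments, kinetics were fitted, and the value is the fold change in TAg-stimulated ATP hydrolysis versus DMSO.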

Broadly, the GI50 is the concentration giving 50% growth inhibition. Read a low GI50 as greater sensitivity of the cells.

Where only a bound is given, the exact number is not on record here.

For `CC1=C(C(=O)OCc2ccccc2)C(c2ccc([N+](=O)[O-])cc2)NC(=O)N1CCCCCC(=O)O` (stereo unspecified), the values for the Fold change in the experiment on Saccharomyces cerevisiae [1] and in the experiment on Saccharomyces cerevisiae [2] were 1.2 and 1.1, respectively. The molecule further returned a GI50 in the experiment with SK-BR-3 greater than 50 µM.
The corresponding values for `CCCCCCN(C(=O)CCCCCN1C(=O)NC(c2ccc(-c3ccccc3)cc2)C(C(=O)OCc2ccccc2)=C1C)C(C(=O)NCCCC)c1cccc(C(=O)OC)c1` (stereo unspecified) are 3.7, -2 and greater than 50 µM.
Consider `CCCCNC(=O)C(c1ccc(OCC(=O)OC)c(C(=O)OC)c1)N(CCc1ccccn1)C(=O)CCCCCN1C(=O)NC(c2ccc(-c3ccccc3)cc2)C(C(=O)OCc2ccccc2)=C1C` (stereo unspecified), for which the Fold change in the experiment with Saccharomyces cerevisiae [1] and in the experiment with Saccharomyces cerevisiae [2] was -1.1 throughout. Further, it took 7.5 µM to inhibit growth with SK-BR-3 by half (GI50).
`CCCCNC(=O)C(c1ccc(OCC(=O)OC)c(C(=O)OC)c1)N(Cc1ccccc1)C(=O)CCCCCN1C(=O)NC(c2ccc(-c3ccccc3)cc2)C(C(=O)OCc2ccccc2)=C1C` (stereo unspecified): the figures for the Fold change with Saccharomyces cerevisiae [1] and in the experiment on Saccharomyces cerevisiae [2] were 1.5 and -1.9, respectively. The molecule further gave a GI50 in the experiment on SK-BR-3 of 14 µM.
Regarding `CCCCCCN(C(=O)CCCCCN1C(=O)NC(c2ccc(-c3ccccc3)cc2)C(C(=O)OCc2ccccc2)=C1C)C(C(=O)NCCCC)c1ccc(OCC(=O)O)c(C(=O)O)c1` (stereo unspecified), the Fold change was 1.1 in the experiment with Saccharomyces cerevisiae [1] and -2.2 with Saccharomyces cerevisiae [2]. The GI50 in the experiment with SK-BR-3 was greater than 50 µM.
In the same order, the values of `CC1=C(C(=O)OCc2ccccc2)C(C2CC2)NC(=O)N1CCCCCC(=O)O` (stereo unspecified) are 1.1, 1 and greater than 50 µM.
Turning to `CC1=C(C(=O)OCc2ccccc2)C(c2ccc3ccccc3c2)NC(=O)N1CCCCCC(=O)O` (stereo unspecified), the Fold change in the experiment with Saccharomyces cerevisiae [1] was -1.1; in the experiment with Saccharomyces cerevisiae [2] it was -1.4. The same molecule displayed a GI50 in the experiment with SK-BR-3 greater than 50 µM.
The corresponding values for `CCCCCCN(C(=O)CCCCCN1C(=O)NC(c2ccc(C3CCCCC3)cc2)C(C(=O)OCc2ccccc2)=C1C)C(C(=O)NCCCC)c1ccc(OCC(=O)OC)c(C(=O)OC)c1` (stereo unspecified) are 2.2, -1.6 and 42 µM.
In the same order, the values of `CCCCCCN(C(=O)CCCCCN1C(=O)NC(c2ccc(-c3ccccc3)cc2)C(C(=O)OCc2ccccc2)=C1C)C(C(=O)NCCCC)c1ccc(OCC(=O)OC)cc1` (stereo unspecified) are 1.1, 1.2 and 48 µM.
For the molecule `CCCCNC(=O)C(c1ccc(OCC(=O)OC)c(C(=O)OC)c1)N(Cc1ccccn1)C(=O)CCCCCN1C(=O)NC(c2ccc(-c3ccccc3)cc2)C(C(=O)OCc2ccccc2)=C1C` (stereo unspecified), the results for the Fold change in the experiment with Saccharomyces cerevisiae [1] and in the experiment on Saccharomyces cerevisiae [2] were 1 and -1.1, respectively. Besides, it took 7.1 µM to inhibit growth with SK-BR-3 by half (GI50).
Consider `CC1=C(C(=O)OCc2ccccc2)C(c2ccc(C3CCCCC3)cc2)NC(=O)N1CCCCCC(=O)O` (stereo unspecified), for which the results for the Fold change in the experiment with Saccharomyces cerevisiae [1] and in the experiment with Saccharomyces cerevisiae [2] were 1.1 and -2.4, respectively. In the experiment with SK-BR-3, the GI50 is greater than 50 µM.
In the case of `CCCCCCN(C(=O)CCCCCN1C(=O)NC(c2ccc(-c3ccccc3)cc2)C(C(=O)OCc2ccccc2)=C1C)C(C(=O)NCCCC)c1ccc(-c2ccccc2)cc1` (stereo unspecified), the Fold change with Saccharomyces cerevisiae [1] came out at 9.9; with Saccharomyces cerevisiae [2] it was 6. For the same molecule, the GI50 in the experiment with SK-BR-3 was greater than 50 µM.
In the same order, the values of `CC1=C(C(=O)OCc2ccccc2)C(c2ccc(Cl)cc2)NC(=O)N1CCCCCC(=O)O` (stereo unspecified) are 1.3, -1.6 and greater than 50 µM.
With `CCCCCCN(C(=O)CCCCCN1C(=O)NC(c2ccc(-c3ccccc3)cc2)C(C(=O)OCc2ccccc2)=C1C)C(C(=O)NCCCC)c1ccc(O)cc1` (stereo unspecified), the figures for the Fold change in the experiment on Saccharomyces cerevisiae [1] and in the experiment with Saccharomyces cerevisiae [2] were 11.8 and 9.2, respectively. This molecule displayed a GI50 with SK-BR-3 greater than 50 µM.
In the same order, the values of `CCCCCCN(C(=O)CCCCCN1C(=O)NC(c2ccc(-c3ccccc3)cc2)C(C(=O)OCc2ccccc2)=C1C)C(C(=O)NCCCC)c1ccccc1` (stereo unspecified) are 3.2, 1.1 and greater than 50 µM.
On to `CC(=O)O[C@H]1C(=O)[C@@]2(C)[C@H]([C@H](OC(=O)c3ccccc3)[C@]3(O)C[C@H](OC(=O)[C@H](O)[C@@H](NC(=O)c4ccccc4)c4ccccc4)C(C)=C1C3(C)C)[C@]1(OC(C)=O)CO[C@@H]1C[C@@H]2O` [PACLITAXEL], for which it took 6.1 µM to inhibit growth in the experiment with SK-BR-3 by half (GI50).

The values above are taken from ChEMBL document CHEMBL1143913, “Pyrimidinone-peptoid hybrid molecules with distinct effects on molecular chaperone function and cell proliferation” (Bioorg Med Chem, 2008).
